The source made the active and inactive calls. The calls are words filed in the database; no cut-off is given here.
How the values were obtained:
[1] = biological target: T1, Retinoic acid receptor RXR-alpha (Homo sapiens) (UniProt P19793); test: Agonist activity at human RXRalpha expressed in human HCT116 cells assessed as increase in RXRE-mediated transcription incubated for 24 hrs by RXRE luciferase reporter gene assay; type: cell-based
T1 sequence (whole entry): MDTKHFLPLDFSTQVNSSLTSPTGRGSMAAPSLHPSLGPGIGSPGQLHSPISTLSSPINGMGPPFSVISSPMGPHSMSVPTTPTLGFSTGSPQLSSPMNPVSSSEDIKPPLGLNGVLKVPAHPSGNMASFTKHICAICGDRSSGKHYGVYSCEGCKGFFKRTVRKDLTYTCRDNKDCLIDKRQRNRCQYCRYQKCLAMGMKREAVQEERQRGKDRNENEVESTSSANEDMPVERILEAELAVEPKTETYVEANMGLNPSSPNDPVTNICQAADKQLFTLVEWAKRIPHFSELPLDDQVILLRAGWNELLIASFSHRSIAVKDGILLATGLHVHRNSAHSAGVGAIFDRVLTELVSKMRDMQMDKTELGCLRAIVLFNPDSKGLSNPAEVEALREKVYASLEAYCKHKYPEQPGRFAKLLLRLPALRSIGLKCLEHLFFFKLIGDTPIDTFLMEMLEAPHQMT

[2] = Mutagenicity in Saccharomyces cerevisiae D7 assessed as induction of mutagenesis by measuring forward and reverse mutations up to 0.1 mg/mL; type: toxicity
[3] = biological target: T2, Retinoid X receptor (Homo sapiens) (UniProt P28702+P48443+P19793); test: Agonist activity at human RXR binding domain and activation domain expressed in human HCT116 cells assessed as rexinoid activity at 1000 nM incubated for 24 hrs by luciferase reporter gene based mammalian two-hybrid assay relative to bexarotene; type: cell-based
Method in brief: (§1)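 HCT-116 cells plated overnight (80,000/well, DMEM with 10% FBS), co-transfected for 24 h with human RXR binding-domain (bait) and activation-domain (prey) vectors, pFR-Luc Gal4 reporter and renilla control. Treated 24 h at 25, 100 or 1000 nM final; vehicle ethanol or DMSO 0.1%. Dual-luciferase read-out. Three independent assays in triplicate; bexarotene set to 100%.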

[4] = biological target: T2, Retinoid X receptor (Homo sapiens); test: Agonist activity at human RXR binding domain and activation domain expressed in human HCT116 cells assessed as rexinoid activity at 100 nM incubated for 24 hrs by luciferase reporter gene based mammalian two-hybrid assay relative to bexarotene; type: cell-based; method in brief: as §1
Retinoid X receptor = biological target: T3, Retinoid X receptor (Homo sapiens, UniProt P28702+P48443+P19793); test: Agonist activity at human RXR binding domain and activation domain expressed in human HCT116 cells assessed as rexinoid activity incubated for 24 hrs by luciferase reporter gene based mammalian two-hybrid assay; type: cell-based
T3 sequence (P28702 whole entry): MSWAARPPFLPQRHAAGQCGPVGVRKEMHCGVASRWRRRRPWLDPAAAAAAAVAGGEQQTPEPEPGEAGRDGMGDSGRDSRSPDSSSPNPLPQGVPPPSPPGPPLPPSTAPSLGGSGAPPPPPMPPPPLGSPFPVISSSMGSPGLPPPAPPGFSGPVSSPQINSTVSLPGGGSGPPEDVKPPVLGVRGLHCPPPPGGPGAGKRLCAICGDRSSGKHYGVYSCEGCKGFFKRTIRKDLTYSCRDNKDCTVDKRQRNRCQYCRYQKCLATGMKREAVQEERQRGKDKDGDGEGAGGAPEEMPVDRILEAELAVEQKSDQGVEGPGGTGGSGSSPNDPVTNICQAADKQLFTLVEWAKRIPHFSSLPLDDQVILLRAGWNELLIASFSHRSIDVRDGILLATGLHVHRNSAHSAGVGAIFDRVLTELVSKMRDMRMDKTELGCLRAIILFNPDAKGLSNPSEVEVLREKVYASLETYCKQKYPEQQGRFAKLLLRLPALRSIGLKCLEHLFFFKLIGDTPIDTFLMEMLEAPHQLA
T3 sequence (P48443 whole entry): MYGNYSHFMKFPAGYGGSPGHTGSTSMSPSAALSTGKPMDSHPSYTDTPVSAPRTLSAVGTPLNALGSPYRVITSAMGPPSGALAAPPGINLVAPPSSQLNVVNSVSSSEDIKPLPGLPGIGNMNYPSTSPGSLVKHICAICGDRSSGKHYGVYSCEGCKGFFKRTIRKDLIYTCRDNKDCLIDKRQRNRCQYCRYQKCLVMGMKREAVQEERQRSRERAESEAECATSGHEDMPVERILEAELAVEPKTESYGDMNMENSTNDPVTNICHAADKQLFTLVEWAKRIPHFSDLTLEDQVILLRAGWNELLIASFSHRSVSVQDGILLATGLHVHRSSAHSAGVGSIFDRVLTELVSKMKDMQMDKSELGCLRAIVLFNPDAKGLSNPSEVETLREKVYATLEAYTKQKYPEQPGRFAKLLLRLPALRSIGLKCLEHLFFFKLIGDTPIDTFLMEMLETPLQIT
T3 sequence (P19793 whole entry): T1 sequence (whole entry)

[5] = biological target: T2, Retinoid X receptor (Homo sapiens); test: Agonist activity at human RXR binding domain and activation domain expressed in human HCT116 cells assessed as rexinoid activity at 25 nM incubated for 24 hrs by luciferase reporter gene based mammalian two-hybrid assay relative to bexarotene; type: cell-based; method in brief: as §1
[6] = biological target: T2, Retinoid X receptor (Homo sapiens); test: Antagonist activity against human RXR binding domain and activation domain expressed in human HCT116 cells assessed as reduction in bexarotene-induced rexinoid activity incubated for 24 hrs by luciferase reporter gene based mammalian two-hybrid assay; type: cell-based
[7] = biological target: T4, Retinoic acid receptor RXR-alpha/oxysterols receptor LXR-alpha (Homo sapiens, UniProt P19793+Q13133); test: Agonist activity at human RXRalpha/LXRalpha expressed in human HCT116 cells assessed as reduction in SREBP-mediated transcription activity at 100 nM incubated for 24 hrs by luciferase reporter gene assay relative to bexarotene; type: cell-based; design: scale not given: the % may be the effect or the level left; settings: 0.1 µM
T4 sequence (P19793 whole entry): T1 sequence (whole entry)
T4 sequence (Q13133 whole entry): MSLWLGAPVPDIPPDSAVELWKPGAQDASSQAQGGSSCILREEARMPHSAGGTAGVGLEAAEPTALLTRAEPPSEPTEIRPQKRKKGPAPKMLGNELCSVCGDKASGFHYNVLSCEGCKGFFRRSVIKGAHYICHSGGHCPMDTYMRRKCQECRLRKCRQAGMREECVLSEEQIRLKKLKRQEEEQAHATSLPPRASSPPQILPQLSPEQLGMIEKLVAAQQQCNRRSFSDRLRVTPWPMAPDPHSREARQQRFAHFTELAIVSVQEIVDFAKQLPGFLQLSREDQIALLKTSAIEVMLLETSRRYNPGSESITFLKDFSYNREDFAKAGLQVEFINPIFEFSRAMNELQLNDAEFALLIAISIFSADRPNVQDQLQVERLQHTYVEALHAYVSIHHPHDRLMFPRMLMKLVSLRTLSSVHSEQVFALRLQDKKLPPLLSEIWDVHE
Method in brief: (§2)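 HCT116 cells co-transfected for 24 h with 100 ng pBP1c(6500)-Luc (about 6500 bp murine SREBP-1c promoter), 10 ng human LXRα and 20 ng renilla. Treated 24 h with compound at 100 nM, alone or with 100 nM TO901317. Luciferase output. Three independent assays in triplicate; bexarotene = 100%.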

[8] = biological target: T1, Retinoic acid receptor RXR-alpha (Homo sapiens); test: Agonist activity at human RXRalpha expressed in human HCT116 cells assessed as increase in RXRE-mediated transcription at 25 nM incubated for 24 hrs by RXRE luciferase reporter gene assay relative to bexarotene; type: cell-based
Method in brief: (§3)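 HCT-116 cells (80,000/well) co-transfected for 24 h with 250 ng RXRE-luciferase reporter (DR1 element from the rat cellular retinol binding protein II gene), 25 ng pSG5-human RXRα and 20 ng renilla. Dosed 24 h at 25, 100 or 1000 nM final; ethanol or DMSO vehicle 0.1%. Dual-luciferase read-out. Three independent assays in triplicate; bexarotene = 100%.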

[9] = biological target: T4, Retinoic acid receptor RXR-alpha/oxysterols receptor LXR-alpha; test: Agonist activity at human RXRalpha/LXRalpha expressed in human HCT116 cells assessed as reduction in SREBP-mediated transcription activity at 100 nM incubated for 24 hrs by luciferase reporter gene assay in presence of 100 nM LXR agonist TO901317 relative to bexarotene; type: cell-based; design: scale not given: the % may be the effect or the level left; settings: 0.1 µM; method in brief: as §2
[10] = Lipid risk index, ratio of agonist activity at human RXRalpha/LXRalpha expressed in human HCT116 cells assessed as reduction in SREBP-mediated transcription activity to agonist activity at human RXRalpha expressed in human HCT116 cells assessed as increase in RXRE-mediated transcription
Method in brief: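 Lipid risk index: SREBP-promoter luciferase activity (HCT116, LXRα-transfected, 100 nM compound with or without 100 nM TO901317, 24 h) divided by RXRE activity at 100 nM. The SREBP:RXRE ratio for bexarotene is set to 1.0.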

HuT78 [11] = test: Growth inhibition of human HUT78 cells at 200 nM incubated for 72 hrs by MTS assay relative to bexarotene; type: functional; settings: HuT78, 72 h, read-out: GI
Method in brief: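 Hut78 cells in RPMI with 10% FBS at 37°C, 5% CO2. Plated 7,500 cells/well and immediately dosed at 200 nM for 72 h. MTS read at A490; percent inhibition with media control set to 0.0, compared with bexarotene set to 100%. Mean of three independent experiments.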

[12] = biological target: T1, Retinoic acid receptor RXR-alpha (Homo sapiens); test: Agonist activity at human RXRalpha expressed in human HCT116 cells assessed as increase in RXRE-mediated transcription at 1000 nM incubated for 24 hrs by RXRE luciferase reporter gene assay relative to bexarotene; type: cell-based; method in brief: as §3
[13] = biological target: T1, Retinoic acid receptor RXR-alpha (Homo sapiens); test: Agonist activity at human RXRalpha expressed in human HCT116 cells assessed as increase in RXRE-mediated transcription at 100 nM incubated for 24 hrs by RXRE luciferase reporter gene assay relative to bexarotene; type: cell-based; method in brief: as §3
Homo sapiens = species on record: Homo sapiens; test: Selectivity index, ratio of agonist activity at human RARalpha expressed in HEK293 cells assessed as increase in RARE-mediated transcription relative to bexarotene to agonist activity at human RXRalpha expressed in human HCT116 cells assessed as increase in RXRE-mediated transcription relative to bexarotene; type: cell-based
Method in brief: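 HEK293 cells (60,000/well) transfected for 24 h with 250 ng pTK-DR5(X2)-Luc, 25 ng human RARα and 20 ng renilla. Treated 24 h at 100 nM; activity expressed as a percentage of all-trans-retinoic acid. This RARE activity is divided by 100 nM RXRE activity, with the bexarotene ratio set to 1.0.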

HuT78 [14] = test: Inhibition of HDAC1 gene expression in human HUT78 cells at 100 nM incubated for 48 hrs by quantitative real-time PCR method; type: functional; settings: HuT78, 48 h
Method in brief: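 Hut78 cells resuspended in RPMI with 1% FBS, plated 750,000/well and dosed at 100 nM for 48 h. Total RNA extracted, 0.5 µg DNase-treated RNA reverse-transcribed, then qPCR for HDAC1. Quantified by ΔΔCt, normalized to GAPDH and relative to vehicle-treated cells (2^-ΔΔCt).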

Row | Structure (SMILES) | Activity [1] | Activity [2] | Activity [3] | Activity [4] | EC50 (Retinoid X receptor) [nM] | Activity [5] [%] | Activity [6] | Activity [7] | Activity [8] [%] | Activity [9] | Ratio [10] | inhibition of growth at 0.2 µM (HuT78 [11]) [%] | Activity [12] | Activity [13] [%] | fold change (FC) [5] | Ratio (Homo sapiens) | inhibition at 0.1 µM (HuT78 [14]) [%] | fold change (FC) ([4]; in the assay text read “relative to activity at 25 nM” for “relative to bexarotene”)
1 | Cc1cc2c(cc1C(=O)c1ccc(S(=O)(=O)O)cc1)C(C)(C)CCC2(C)C | inactive | Non-Toxic | inactive | inactive | > 80000 | 0.6 | Dose-dependent effect | Not Active |  |  |  |  |  |  |  |  |  | 
2 | CCN(c1ccc(C(=O)O)cn1)c1cc2c(cc1C)C(C)(C)CCC2(C)C |  | Non-Toxic | 35 to 58% | 135 to 146% | 13.8 |  |  | Active | 27 to 66 | 13 to 17% | 0.49 - 0.51 | > 85 | 20 to 43% | 68 to 89 | 2 |  |  | 
3 | CCN(c1ccc(C(=O)O)c(F)c1)c1ccc2c(c1)C(C)(C)CCC2(C)C |  | Non-Toxic |  | Active | 125.6 |  |  | 54 to 79% | 27 to 66 | Active | 0.48 - 0.65 | 35 to 51 | Active | 16 to 32 |  | 0.35 to 0.37 |  | 
4 | CC1=C(/C=C/C(C)=C/C=C/C(C)=C/C(=O)O)C(C)(C)CCC1 |  |  |  |  |  |  |  |  |  |  |  |  |  |  |  | 9.5 |  | 
5 | C=C(c1ccc(C(=O)O)cc1)c1cc2c(cc1C)C(C)(C)CCC2(C)C [BEXAROTENE] |  | Non-Toxic |  |  |  |  |  |  |  |  |  |  |  |  |  |  | 10 | 
6 | CCN(c1ccc(C(=O)O)cc1)c1ccc2c(c1)C(C)(C)CCC2(C)C |  | Non-Toxic |  | Active | 143.4 |  |  | 54 to 79% |  | Active |  | 55 to 80 | Active | 16 to 32 |  |  |  | 
7 | CCN(c1cnc(C(=O)O)cn1)c1cc2c(cc1C)C(C)(C)CCC2(C)C | inactive | Non-Toxic |  |  | 295.5 | 3.4 |  | 54 to 79% |  | 29% |  | 35 to 51 | Active |  |  | > 0.5 |  | 5 to 16
8 | C=C(c1ccc(S(=O)(=O)O)cc1)c1cc2c(cc1C)C(C)(C)CCC2(C)C | inactive | Non-Toxic | 17% | inactive | 18200 | 0.8 | Dose-dependent effect | Not Active |  |  |  |  |  |  |  |  |  | 
9 | CCN(c1ccc2c(c1)C(C)(C)CCC2(C)C)c1ncc(C(=O)O)cn1 |  | Non-Toxic | 35 to 58% | 135 to 146% | 40.9 |  |  | Active | 27 to 66 | 13 to 17% | 0.49 - 0.51 | > 85 | 20 to 43% | 68 to 89 | 2 |  |  | 
